Screens (PubChem BioAssay)
Sampled rows, rich in hits. Any-hit rate of the full collection: about 0.72%.
PKD1 kinase inh: blocks activity of human protein kinase D1. Q15139. PKD1 kinase fluorescence polarization assay. inhibition, % (concentration not given with the values). 200,000 compounds, 0.056% hits. AID 797; in the data active = inhibition above about 50%
Arbovirus anti: antivirals against arbovirus infection; inhibition, % at 10 µM; AID 1251; 200,000 compounds, 0.37% hits; arbovirus infection cell-based antiviral screen; in the data active = inhibition above about 30%
TNAP inh hiacc: inhibitors of human TNAP at high phosphate acceptor concentration; purified TNAP, CDP-star luminescence, 1 M DEA; inhibition, % at 20 µM; 200,000 compounds, 0.03% hits; AID 1135;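 active = over 50% inhibition of tissue-nonspecific alkaline phosphatase at 20 µM in the single-dose screen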;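 also: plate controls were DMSO wells for no effect and EDTA-quenched wells as full inhibition for full effect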
Target sequence (P05186 whole entry, looked up): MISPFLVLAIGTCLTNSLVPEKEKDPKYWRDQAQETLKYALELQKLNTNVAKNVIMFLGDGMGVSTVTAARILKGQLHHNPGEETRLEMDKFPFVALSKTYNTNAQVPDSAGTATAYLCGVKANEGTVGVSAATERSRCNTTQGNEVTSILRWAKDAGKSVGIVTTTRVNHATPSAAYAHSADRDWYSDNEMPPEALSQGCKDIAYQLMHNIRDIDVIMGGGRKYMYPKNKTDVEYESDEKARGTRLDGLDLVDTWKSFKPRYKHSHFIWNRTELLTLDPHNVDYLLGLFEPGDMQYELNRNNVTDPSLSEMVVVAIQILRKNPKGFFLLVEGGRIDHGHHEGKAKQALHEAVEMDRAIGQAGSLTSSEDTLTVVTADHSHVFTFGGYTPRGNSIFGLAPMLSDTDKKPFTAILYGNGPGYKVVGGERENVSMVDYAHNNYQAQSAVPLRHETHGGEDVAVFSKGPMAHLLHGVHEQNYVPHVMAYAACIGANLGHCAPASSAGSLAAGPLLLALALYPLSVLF
TNAP inh noacc: TNAP (human) inhibition, acceptor-free conditions; P05186; purified TNAP, CDP-star luminescence, 30 min; inhibition, % at 20 µM; 200,000 compounds, 0.26% hits; AID 1012;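 active = tissue-nonspecific alkaline phosphatase inhibition above about 50% at 20 µM in the single-dose screen, limit read from the data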;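 also: 0% = DMSO negative control and 100% = EDTA positive control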
TNAP act hiacc: activators of human TNAP at high phosphate acceptor concentration; P05186; purified TNAP, CDP-star luminescence, 1 M DEA, 30 min; active compounds read high; 0 = EDTA background, 1 = DMSO-only activity; activation factor at 20 µM; 200,000 tested, under 10 active; AID 1136;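 active = activation factor at least 2 at 20 µM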
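Dosing: 20 µM single point. System: human TNAP. Amount: TNAP 1/800 final. Incubation: 30 min, room temperature. Read-out: TNAP activation factor scaled between EDTA and DMSO control wells. Signal: luminescence from CDP-star hydrolysis. Medium: 1 M DEA, pH 9.8, Mg2+, Zn2+. Control set: EDTA negative control, DMSO positive control.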
Starred values were filed as active, the others as inactive.

SMILES	PKD1 kinase inh	Arbovirus anti	TNAP inh hiacc	TNAP inh noacc	TNAP act hiacc
N=C1/C(=C/c2ccc(-c3cccc(C(=O)O)c3)o2)C(=O)N=C2SC=C(c3ccccc3)N12	5.6	41.9*	29.0	21.8	0.7
CC(C)CC1=NN2C(=N)/C(=C\c3coc4ccccc4c3=O)C(=O)N=C2S1	-1.5	40.9*	4.3	14.3	1
S=C(NCCc1ccccc1)N1CCn2cccc2C1c1cccnc1 (stereo not given)	-1.2	1.4	-2.5	-12.0	1
CN(C)S(=O)(=O)c1cc(C(=O)OCCn2cnc3c2c(=O)n(C)c(=O)n3C)ccc1Cl	1.3	7.3	-1.1	-6.0	1
Fc1ccccc1COc1ccc2ccccc2c1CNc1nn[nH]n1	-3.1	31.1*	-3.7	6.4	1
CCCC(=O)n1nc(-c2ccc(Cl)cc2)nc1SC	-3.7	2.7	1.9	53.2*	1
O=C(N/N=C\c1cccc([N+](=O)[O-])c1O)C1COc2ccccc2O1 (stereo not given)	-1.0	-17.0	9.7	53.2*	0.9
CC1CN(C(=S)NC(=O)c2ccco2)CC(C)O1 (stereo not given)	-16.5	0.0	3.5	-14.7	1
CCOC(=O)CSc1nc2c(sc(=S)n2-c2ccc(OCC)cc2)c(=O)[nH]1	-1.2	42.2*	-1.2	-5.6	1
COC(=O)c1c(-c2ccccc2)csc1NC(=O)c1ccco1	4.1	-3.2	-6.8	-11.5	1.1
Cc1cc(C(=O)N/N=C/C=C/c2cccc([N+](=O)[O-])c2)n[nH]1	-4.5	4.3	-4.4	-140.2	1
O=C(O)c1cnc(-c2ccccc2)nc1Sc1ccccc1Cl	-11.0	42.7*	-2.2	-8.4	1
O=C(COc1ccccc1C(=O)N/N=C\c1ccc(O)c(O)c1)N/N=C/c1ccc(O)c(O)c1	13.0	-8.1	59.9*	92.4*	0.4
O=C(N/N=C/C=C/c1ccccc1[N+](=O)[O-])c1cc(-c2ccccc2)n[nH]1	-9.0	5.8	6.8	64.0*	0.9
O=C(CNC(=O)C12CC3CC(CC(C3)C1)C2)N/N=C\c1ccccn1	-2.0	1.1	-6.0	-11.7	1.1
COc1ccc(Nc2nc(N)nc(CSc3nccc(C)n3)n2)cc1	-4.0	5.0	-1.4	-3.9	1
COc1ccc(OC)c(NC(=O)CC2SC(=Nc3ccc(F)cc3)N(CCC3=CCCCC3)C2=O)c1 (stereo not given)	-0.5	5.4	-3.0	0.9	1
CCOC(=O)c1ccc(NC(=O)Cn2nnc(-c3ccc(F)cc3)n2)cc1	14.6	0.8	-8.0	-4.1	1.1
N#Cc1c(NC(=O)CSc2nnc(-c3ccncc3)n2CC2CCCO2)sc2c1CCCC2 (stereo not given)	-0.8	-6.1	51.1*	28.9	0.5
CCCn1c2c(c(O)c(C(=O)Nc3nc4ccccc4s3)c1=O)CCCC2	6.7	43.3*	-3.6	-10.6	1
COc1ccc(C(=O)Nc2nc3c(s2)CCCC3)cc1S(=O)(=O)N1CCCc2ccccc21	-9.9	-24.3	0.5	-3.2	1
CCN(CC)Cc1cc(NC2=NS(=O)(=O)c3ccccc32)ccc1OC(=O)c1ccccc1	5.8	-2.2	-5.4	-10.9	1.1
Cc1ccc2[nH]c(=O)c(NC(N)=S)nc2c1	1.5	-0.4	4.5	-0.7	1
Cc1nn(C)cc1CN(C)Cc1ccc(OCC(O)CN2CCCCC2)cc1 (stereo not given)	0.0	34.3*	-3.9	-9.5	1
Cc1[nH]n(-c2ccccc2)c(=O)c1/C=N/NC(=O)c1cccc([N+](=O)[O-])c1	0.8	-26.2	-6.3	4.0	1.1
SMILES	PKD1 kinase inh	Arbovirus anti	TNAP inh hiacc	TNAP inh noacc	TNAP act hiacc
Cc1cc(C)nc(NS(=O)(=O)c2ccc(NC(=O)c3ccco3)cc2)n1	-7.7	4.3	-1.9	-9.8	1
CCN(CCCCCN(C)C)Cc1cc2ccccc2o1	-1.9	-7.8	-5.2	0.0	1.1
Cc1ccc(S(=O)(=O)Nc2ccc(O)c(Sc3ncn[nH]3)c2)cc1	-0.2	8.6	-4.4	74.1*	1
CN1/C(=C\C=C2/SC(=S)NC2=O)C(C)(C)c2ccccc21	18.2	6.5	50.8*	40.8	0.5
Cc1cccc(CSc2nn3c(=O)c(C)nnc3s2)c1	2.5	39.7*	-3.8	-11.5	1
O=C(NCCCc1nc2ccccc2[nH]1)c1cccs1	1.7	2.6	-4.1	-9.0	1
CC(C)(C)c1[nH]nc2c1C(C1C=CCCC1)C(C#N)=C(N)O2 (stereo not given)	-2.0	11.9	-3.2	32.2	1
COc1ccc2nc(N3C(=O)CC(Cc4cc(C)cc(C)c4)C3=O)sc2c1 (stereo not given)	4.0	39.4*	-4.6	2.9	1
O=C(N/N=C/c1cccc([N+](=O)[O-])c1)C1COc2ccccc2O1 (stereo not given)	-0.5	1.2	0.3	-4.5	1
